We go through ten molecules from ChEMBL document CHEMBL1133629, “Cholic acid derivatives as 1,2,4,5-tetraoxane carriers: structure and antimalarial and antiproliferative activity” (J Med Chem, 2000).

Assay [1] is described as follows: Selectivity, ratio of PHA-stimulated PBMC to PBMC. It counts as functional.
Assay [2] is described as follows: Selectivity, ratio of PHA-stimulated PBMC to D6 clone. It is filed as functional.
Assay [3] has as its system Plasmodium falciparum. Briefly: Antimalarial activity in Plasmodium falciparum Indochina W2. It counts as functional, organism-based. The gist of the method:
(§1)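 P. falciparum clones in human erythrocytes at 0.2% parasitemia and 1% hematocrit, in RPMI-1640 without folate or PABA plus 10% heat-inactivated human plasma. Compounds were diluted 2-fold 11 times ([…] range). Incubation was at 37 °C under 5% CO2/5% O2/90% N2, with [3H]hypoxanthine added at 42 h and 24 h further (66 h total). Cells were freeze-lysed, harvested and scintillation-counted; IC50 by nonlinear logistic dose-response fit.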

A short description of assay [4]: Cytotoxic activity against phytohemagglutininin (PHA)-stimulated peripheral blood mononuclear cells (PBMC) inhibition. It counts as functional. The following applies: Homo sapiens; read-out: Cytotoxicity IC50. A digest of the protocol:
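PBMC were isolated from heparinized blood of three healthy volunteers by density-gradient centrifugation and seeded at 100 000 cells/well in RPMI-based medium. Stimulated cultures received PHA at 5 µg/mL final; non-stimulated cultures received none. Compound dilutions were added 2 h later in triplicate, with medium-only controls. IC50 was determined for each donor.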

Assay [5] relates to Plasmodium falciparum. Briefly: Antimalarial activity against Plasmodium falciparum African D6. It is filed as functional, organism-based. The gist of the method: as §1
A further assay has as its system HeLa. Briefly: Antiproliferative activity in HeLa cells of Human cervix carcinoma. It is filed as functional, cell-based. A digest of the protocol:
(§2)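 Cells were maintained as monolayers at 37 °C, 5% CO2, in RPMI-1640 with 10% heat-inactivated FBS, 25 mM Hepes, pH 7.2. They were seeded at 2000 cells/well in triplicate, and five concentrations were added 20 h later from 8 mM DMSO stocks; DMSO-only controls. MTT was added at 72 h for 4 h, then SDS/HCl, with OD570 read the next day. Blank-corrected survival vs control; IC50 = 50% survival inhibition.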

Assay [6] can be described thus: Antiproliferative activity in Fem-X of Human melanoma. It is filed as functional. The gist of the method: as §2
The next assay relates to FM3A. Briefly: Antiproliferative activity in Mouse mammary tumor FM3A. It counts as functional, cell-based.
Assay [7] concerns Plasmodium falciparum. Put plainly: Antimalarial activity in Plasmodium falciparum FCR3. It counts as functional, organism-based.
The subject of the next assay is CCRF-CEM. Put plainly: Antiproliferative activity as Growth inhibition in CCRF-CEM Leukemia cell line. It counts as functional. Particulars: Homo sapiens. The gist of the method: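 NCI 60-cell-line screen: 48-h continuous drug exposure, growth measured by sulforhodamine B protein assay. GI50 is the interpolated concentration giving +50 percentage growth.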

pEC50, pIC50: −log10 of the molar value.

The term pIC50 denotes the IC50 on a negative log10 scale, so that one unit is a factor of ten. High values mean a low IC50, low ones a high IC50. Take `CCCNC(=O)CCC(C)[C@H]1CC[C@H]2[C@@H]3[C@H](OC(C)=O)C[C@@H]4C[C@]5(CC[C@]4(C)[C@H]3C[C@H](OC(C)=O)[C@]12C)OO[C@@]1(CC[C@@]2(C)[C@H](C[C@@H](OC(C)=O)[C@@H]3[C@@H]2C[C@H](OC(C)=O)[C@]2(C)[C@@H](C(C)CCC(=O)NCCC)CC[C@@H]32)C1)OO5` (some centres not stated): the Ratio in assay [1] is recorded as above 10700; in [2], 10333. Moreover, the pIC50 in the assay with Plasmodium falciparum [3] is 7.22; in the assay with Plasmodium falciparum [5], 8.03; in the assay with HeLa (Homo sapiens, HeLa) it was 4.48; in assay [6] it was 4.64. Further, the CC50 in assay [4] is 96 µM.

On to CISPLATIN, for which, in the assay with HeLa (hela), the pIC50 was 8.46.

Take `CC(=O)O[C@H]1C[C@H]2[C@@H]([C@H](OC(C)=O)C[C@@H]3C[C@]4(CC[C@@]32C)OO[C@]2(CC[C@@]3(C)[C@H](C[C@@H](OC(C)=O)[C@@H]5[C@@H]3C[C@H](OC(C)=O)[C@]3(C)[C@@H](C(C)CCC(N)=O)CC[C@@H]53)C2)OO4)[C@@H]2CC[C@H](C(C)CCC(N)=O)[C@@]12C` (some centres not stated): the pIC50 in the assay with Plasmodium falciparum [3] was 7.23; in the assay on Plasmodium falciparum [5], 6.89; in the assay with HeLa (Homo sapiens, HeLa) it was 5.22; in assay [6], 5.21.

The term pEC50 denotes the EC50 on a negative log10 scale, so that one unit is a factor of ten. Consider `C[C@@H]1CC[C@H]2[C@@H](C)C(=O)O[C@@H]3O[C@@]4(C)CC[C@@H]1[C@]32OO4` [ARTEMISININ], for which the pIC50 in the assay on Plasmodium falciparum [3] was 8.14; in the assay with Plasmodium falciparum [5], 8.07. Moreover, the pEC50 in the assay on FM3A was 5.00; in the assay on Plasmodium falciparum [7] it was 8.11.

A word on the GI50: it is the concentration at which growth is held to half of that of the control. High values mean less potent growth inhibition, low ones more potent growth inhibition. `CC(=O)O[C@H]1C[C@H]2[C@@H]([C@H](OC(C)=O)C[C@@H]3C[C@]4(CC[C@@]32C)OO[C@@]2(CC[C@@]3(C)[C@H](C[C@@H](OC(C)=O)[C@@H]5[C@@H]3C[C@H](OC(C)=O)[C@]3(C)[C@@H](C(C)CCC(N)=O)CC[C@@H]53)C2)OO4)[C@@H]2CC[C@H](C(C)CCC(N)=O)[C@@]12C` (some centres not stated) returned a GI50 in the assay on CCRF-CEM of 0.97 µM. For the same molecule, the pIC50 is 7.73 in the assay on Plasmodium falciparum [3]; 7.62 in the assay on Plasmodium falciparum [5]; 5.43 in the assay with HeLa (Homo sapiens, HeLa); 5.51 in [6].

With `CCCNC(=O)CCC(C)[C@H]1CC[C@H]2[C@@H]3[C@H](OC(C)=O)C[C@@H]4C[C@]5(CC[C@]4(C)[C@H]3C[C@H](OC(C)=O)[C@]12C)OO[C@]1(CC[C@@]2(C)[C@H](C[C@@H](OC(C)=O)[C@@H]3[C@@H]2C[C@H](OC(C)=O)[C@]2(C)[C@@H](C(C)CCC(=O)NCCC)CC[C@@H]32)C1)OO5` (some centres not stated), it took 0.1 µM to inhibit growth with CCRF-CEM by half (GI50). Further, the Ratio in [1] is above 15900; in assay [2] it was 12500. Further, the pIC50 in the assay on Plasmodium falciparum [3] was 7.52; with Plasmodium falciparum [5] it was 7.70; in the assay with HeLa (Homo sapiens, HeLa), 6.78; in assay [6], 4.03. Further, the CC50 in assay [4] was found to be 251 µM.

On to `COC(=O)CCC(C)[C@H]1CC[C@H]2[C@@H]3[C@H](OC(C)=O)C[C@@H]4C[C@]5(CC[C@]4(C)[C@H]3C[C@H](OC(C)=O)[C@]12C)OO[C@]1(CC[C@@]2(C)[C@H](C[C@@H](OC(C)=O)[C@@H]3[C@@H]2C[C@H](OC(C)=O)[C@]2(C)[C@@H](C(C)CCC(=O)OC)CC[C@@H]32)C1)OO5` (some centres not stated), for which the pIC50 in the assay on Plasmodium falciparum [3] is below 7.02; in the assay on Plasmodium falciparum [5], below 7.02; in the assay on HeLa (Homo sapiens, HeLa), 4.69; in assay [6] it was 4.71.

For `CC(=O)O[C@H]1C[C@H]2[C@@H]([C@H](OC(C)=O)C[C@@H]3C[C@]4(CC[C@@]32C)OO[C@]2(CC[C@@]3(C)[C@H](C[C@@H](OC(C)=O)[C@@H]5[C@@H]3C[C@H](OC(C)=O)[C@]3(C)[C@@H](C(C)CCC(=O)O)CC[C@@H]53)C2)OO4)[C@@H]2CC[C@H](C(C)CCC(=O)O)[C@@]12C` (some centres not stated), the pIC50 is below 7.00 in the assay on Plasmodium falciparum [3]; below 7.00 in the assay with Plasmodium falciparum [5]; 8.04 in the assay with HeLa (Homo sapiens, HeLa); 8.12 in assay [6].

As to `COC(=O)CCC(C)[C@H]1CC[C@H]2[C@@H]3[C@H](OC(C)=O)C[C@@H]4C[C@]5(CC[C@]4(C)[C@H]3C[C@H](OC(C)=O)[C@]12C)OO[C@@]1(CC[C@@]2(C)[C@H](C[C@@H](OC(C)=O)[C@@H]3[C@@H]2C[C@H](OC(C)=O)[C@]2(C)[C@@H](C(C)CCC(=O)OC)CC[C@@H]32)C1)OO5` (some centres not stated), halving of growth in the assay on CCRF-CEM (GI50) required 14.8 µM. Also, the pIC50 was below 7.02 with Plasmodium falciparum [3]; below 7.02 in the assay with Plasmodium falciparum [5]; below 4.54 in the assay on HeLa (Homo sapiens, HeLa); below 4.54 in [6].

In the assay with CCRF-CEM, `CC(=O)O[C@H]1C[C@H]2[C@@H]([C@H](OC(C)=O)C[C@@H]3C[C@]4(CC[C@@]32C)OO[C@@]2(CC[C@@]3(C)[C@H](C[C@@H](OC(C)=O)[C@@H]5[C@@H]3C[C@H](OC(C)=O)[C@]3(C)[C@@H](C(C)CCC(=O)O)CC[C@@H]53)C2)OO4)[C@@H]2CC[C@H](C(C)CCC(=O)O)[C@@]12C` (some centres not stated) registered a GI50 of 0.0012 µM. In addition, the pIC50 in the assay on Plasmodium falciparum [3] was below 7.00; with Plasmodium falciparum [5], below 7.00; in the assay with HeLa (Homo sapiens, HeLa), 8.28; in assay [6] it was 8.38.
